Bioassay records deposited in PubChem by several laboratories.
In the library only some 1.1% were active in any assay of this set; here they are far more common.
SENP1 inh: SENP1 (human) catalytic domain inhibition; Q9P0U3; recombinant SENP1 catalytic domain, CyPet-SUMO1-YPet FRET cleavage; inhibition, % at 10 µM; 360,000 compounds, 0.21% hits; AID 624204;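 active means inhibition at least 30% at 10 µM, raw YFP signal under a set limit, fluorescence ratio 0.5 to 1.5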
Target sequence (Q9P0U3 419-644 limits assumed): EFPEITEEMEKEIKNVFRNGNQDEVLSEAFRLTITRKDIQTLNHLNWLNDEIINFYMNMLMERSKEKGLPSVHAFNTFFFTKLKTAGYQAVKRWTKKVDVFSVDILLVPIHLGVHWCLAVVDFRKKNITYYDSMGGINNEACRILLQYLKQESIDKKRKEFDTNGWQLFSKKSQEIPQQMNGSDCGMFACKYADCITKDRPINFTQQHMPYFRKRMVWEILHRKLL
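Test system: recombinant human SENP1 catalytic domain, His6-tagged / Medium: pH 8 Tris buffer with EDTA, NaCl, BME, BSA, NP40, catalase / Also added: SUMO1 FRET substrate flanked by Cypet and Ypet, 25 nM / Times: 50 min reaction at room temperature / Signal: FRET, CFP and YFP emission / Control set: no-enzyme low control and enzyme-plus-DMSO high control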
FAS-TE inh: blocks the thioesterase domain of human fatty acid synthase; P49327; recombinant FAS-TE, OMFH fluorogenic substrate, fluorescence endpoint; 360,000 compounds, 0.67% hits; inhibition, % at 15 µM;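 active means compounds whose normalised, plate-corrected inhibition of enzyme fluorescence in the single-dose primary screen is 50% or more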
JMJD2C inh: blocks human GASC-1 demethylase activity; GST-JMJD2C(1-420) H3K9me3 demethylation, DELFIA europium; inhibition, % at 2.35 µM; 330,000 compounds, 0.069% hits;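 active means more than half of a compound's replicate wells show inhibition beyond 50%, single wells judged on their own value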;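 further: signal counts dimethyl H3K9 product captured on neutravidin plate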
Arr AP2 block: inhibitors of human beta-arrestin and AP2 interaction. inhibition, % at 10 µM. 340,000 compounds, 0.31% hits. FITC-arrestin peptide / GST-AP2 beads, flow cytometry; AP2 beta2 appendage carries R879A mutation;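 active means inhibition above a set limit, near 3 SD of compounds lacking own fluorescence, cut at about 54% in these data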
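test system = AP2 appendage R879A on GSH beads | buffer or medium = PBS plus Tween 20 (0.05%) and BSA (0.1%) | incubation = 12 min plus 1 h, RT | detection = bead flow cytometry, FITC channel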
FAS-TE inh conf: confirmation of human fatty acid synthase thioesterase inhibitors; shares compounds with FAS-TE inh; recombinant FAS-TE, OMFH fluorogenic substrate, fluorescence; inhibition, % at 15 µM; 2,300 compounds, 45% hits;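 active means compounds inhibiting the enzyme by at least 50% at 15 µM in any one of the replicates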
Of the large screens only hits and unclear results are named; the others gave an inactive call (follow-up assays come after a bar, where shown).

N#Cc1cc2ccc(N3CCOCC3)cc2cc1C#N	FAS-TE inh 74 (no result: JMJD2C inh) | FAS-TE inh conf 62
CC(C)(C)OC(=O)N1CCC(c2cc(=O)n3[nH]cc(C(=O)Nc4ccc(F)c(Cl)c4)c3n2)CC1	FAS-TE inh 76.8 | FAS-TE inh conf 64.4
CO[C@@H]1CN(C)C(=O)c2cc(NC(=O)NC3CCCCC3)ccc2OC[C@@H](C)N(CCc2ccccc2)C[C@H]1C	none (no result: FAS-TE inh, JMJD2C inh, Arr AP2 block)
O=S(=O)(/N=C(\Sc1ccccc1)c1ccccc1)c1ccc(Cl)cc1	FAS-TE inh 66 | FAS-TE inh conf inactive
Cn1c(N)c(C(=O)COC(=O)CNC(=O)c2ccccc2)c(=O)n(C)c1=O	none
CCCC(=O)OCCNc1cc(Sc2nccn2C)c2nonc2c1[N+](=O)[O-]	FAS-TE inh 62 | FAS-TE inh conf 62
CCC(C)(C)C1CCc2[nH]nc(C(=O)NCCCNC(=O)OC(C)(C)C)c2C1 (stereo not given)	FAS-TE inh 69 | FAS-TE inh conf 50
CCCC1CCC(=NNS(=O)(=O)c2ccc(C)c([N+](=O)[O-])c2)CC1 (stereo not given)	none
COC(=O)c1ccc(S(=O)(=O)N2CCCN(Cc3ccc(F)cc3)CC2)n1C	none
COc1ccccc1N=Nc1nc(-c2ccccc2)c(-c2ccccc2)[nH]1	none
COc1ccccc1NS(=O)(=O)c1cc(NC(=O)c2ccc3ccccc3n2)ccc1Cl	FAS-TE inh 65.4 | FAS-TE inh conf inactive
CCN(CC)CCn1c2c(c(SCC(=O)Nc3cccc4ccccc34)nc1=O)CCCC2	none
Cc1nn(Cc2ccccc2Cl)c(Cl)c1/C=C/C(=O)OCC(=O)NC(N)=O	none
CSc1ccc(CCNC(=O)c2nn(C)c3c2CS(=O)(=O)c2ccccc2-3)cc1	none
COc1ccc(-n2cnc3c(sc4nc(N5CCOCC5)c5c(c43)CCCC5)c2=O)cc1	FAS-TE inh 63.3 | FAS-TE inh conf inactive
O=C(COC(=O)c1cc([N+](=O)[O-])ccc1N1CCOCC1)Nc1c(Cl)cccc1Cl	FAS-TE inh 67.2 | FAS-TE inh conf 74.5
COc1ccc2cc(C3CC(c4ccco4)=NN3S(=O)(=O)c3ccccc3)c(Cl)nc2c1 (stereo not given)	FAS-TE inh 71 | FAS-TE inh conf inactive
Cc1ccc2nc(NC(=O)C3CCN(S(=O)(=O)c4cccs4)CC3)sc2c1	FAS-TE inh 67.8 | FAS-TE inh conf inactive
COC(=O)C(c1ccccc1)C(C(=O)OC)c1ccccc1 (stereo not given)	none
O=C(NCC1CCCO1)c1cc2ccccc2nc1Cl (stereo not given)	none
COc1ccc(C(C)=NNc2ccc([N+](=O)[O-])cc2S(=O)(=O)Nc2ccccc2C(=O)O)c(OC)c1	FAS-TE inh 71 | FAS-TE inh conf 68
CCC(=O)N(c1nnc(SCC(=O)c2ccc[nH]2)s1)C1CC1	none
O=C(CCn1c(=S)oc2ccccc21)Nc1cccc(F)c1	none
COc1ccc(CNC(=O)CC2C[C@H](C(=O)N3CCOCC3)[C@@]3(CCC4CCCC4)c4[nH]c5ccccc5c4CCN3C2=O)cc1OC (stereo not given in full)	FAS-TE inh 77 | FAS-TE inh conf 88
COc1ccc2[nH]c(=O)c(CN(C(=O)NC3CCCCC3)C3CCCCC3)cc2c1	none
CCN(C(=O)COC(=O)c1cc([N+](=O)[O-])ccc1N1CCOCC1)c1ccccc1	FAS-TE inh 78 | FAS-TE inh conf 71
CS(=O)(=O)c1ccc2nc(NC(=O)c3cc(-c4ccccc4)nn3-c3ccccc3)sc2c1	FAS-TE inh 86 | FAS-TE inh conf inactive
CCOC1=C2[C@H](c3ccccc3Cl)N(S(=O)(=O)c3ccc(C)cc3)C[C@H]2C(C#N)(C#N)C(C#N)(C#N)C1	FAS-TE inh 76 (no result: JMJD2C inh, Arr AP2 block) | FAS-TE inh conf inactive
CC(C)(C)c1ccc(C(=O)N2CCC2(C)C(=O)Nc2cccc(C#N)c2)cc1 (stereo not given)	FAS-TE inh 64.8 (no result: JMJD2C inh, Arr AP2 block) | FAS-TE inh conf 65.7
Cc1coc2c1C(=O)C(=O)c1c-2ccc2c1CCCC2(C)C	FAS-TE inh 58 | FAS-TE inh conf inactive
Nc1c(Cl)cc2c(c1Br)Cc1ccccc1-2	none (no result: JMJD2C inh)
